Experimental data from ChEMBL document CHEMBL1139934, “Synthesis and biological activity of imidazopyridine anticoccidial agents: part I” (Eur J Med Chem, 2007).

Experiments:
Eimeria tenella [1] = test: Anticococcidal activity against Eimeria tenella in Chick assessed as reduction in oocyte at 25 ppm relative to control; assay type: functional; set-up: scale not given: the % may be the effect or the level left
In short: (§1)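 Expanded Mini-Assay Coccidiosis (ExMAC) in chickens infected with E. tenella, E. acervulina, E. mitis and E. maxima. Compound given in the feed at the stated ppm. Efficacy for each species is scored 0 to 4 from the percent oocyst reduction relative to an untreated control. Where a compound was tested more than once, all values are reported.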

[2] = target: cGMP-dependent protein kinase (Eimeria tenella, UniProt Q8MMZ8); test: Inhibition of Eimeria tenella cGMP-dependent protein kinase by Ten_K assay
In short: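 Ten_K (Tenella Kinase) assay measuring inhibition of E. tenella PKG enzyme activity. Result expressed as the concentration giving 50% inhibition (IC50, nM). Where a compound was tested more than once, all values are reported.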

Eimeria acervulina [3] = test: Anticococcidal activity against Eimeria acervulina in Chick assessed as reduction in oocyte at 25 ppm relative to control; assay type: functional; set-up: scale not given: the % may be the effect or the level left; in short: as §1
Eimeria mitis [4] = test: Anticococcidal activity against Eimeria mitis in Chick assessed as reduction in oocyte at 25 ppm relative to control; assay type: functional; set-up: scale not given: the % may be the effect or the level left; in short: as §1
Eimeria maxima [5] = test: Anticococcidal activity against Eimeria maxima in Chick assessed as reduction in oocyte at 25 ppm relative to control; assay type: functional; set-up: scale not given: the % may be the effect or the level left; in short: as §1
Eimeria tenella [6] = test: Anticococcidal activity against Eimeria tenella in Chick assessed as reduction in oocyte at 12.5 ppm relative to control; assay type: functional; set-up: scale not given: the % may be the effect or the level left; in short: as §1
Eimeria acervulina [7] = test: Anticococcidal activity against Eimeria acervulina in Chick assessed as reduction in oocyte at 12.5 ppm relative to control; assay type: functional; set-up: scale not given: the % may be the effect or the level left; in short: as §1
Eimeria maxima [8] = test: Anticococcidal activity against Eimeria maxima in Chick assessed as reduction in oocyte at 12.5 ppm relative to control; assay type: functional; set-up: scale not given: the % may be the effect or the level left; in short: as §1
Eimeria mitis [9] = test: Anticococcidal activity against Eimeria mitis in Chick assessed as reduction in oocyte at 12.5 ppm relative to control; assay type: functional; set-up: scale not given: the % may be the effect or the level left; in short: as §1
Eimeria tenella [10] = test: Anticococcidal activity against Eimeria tenella in Chick assessed as reduction in oocyte at 6.25 ppm relative to control; assay type: functional; set-up: scale not given: the % may be the effect or the level left; in short: as §1
Eimeria acervulina [11] = test: Anticococcidal activity against Eimeria acervulina in Chick assessed as reduction in oocyte at 6.25 ppm relative to control; assay type: functional; set-up: scale not given: the % may be the effect or the level left; in short: as §1
Eimeria mitis [12] = test: Anticococcidal activity against Eimeria mitis in Chick assessed as reduction in oocyte at 6.25 ppm relative to control; assay type: functional; set-up: scale not given: the % may be the effect or the level left; in short: as §1

cGMP-dependent protein kinase, sequence (Q8MMZ8 whole entry): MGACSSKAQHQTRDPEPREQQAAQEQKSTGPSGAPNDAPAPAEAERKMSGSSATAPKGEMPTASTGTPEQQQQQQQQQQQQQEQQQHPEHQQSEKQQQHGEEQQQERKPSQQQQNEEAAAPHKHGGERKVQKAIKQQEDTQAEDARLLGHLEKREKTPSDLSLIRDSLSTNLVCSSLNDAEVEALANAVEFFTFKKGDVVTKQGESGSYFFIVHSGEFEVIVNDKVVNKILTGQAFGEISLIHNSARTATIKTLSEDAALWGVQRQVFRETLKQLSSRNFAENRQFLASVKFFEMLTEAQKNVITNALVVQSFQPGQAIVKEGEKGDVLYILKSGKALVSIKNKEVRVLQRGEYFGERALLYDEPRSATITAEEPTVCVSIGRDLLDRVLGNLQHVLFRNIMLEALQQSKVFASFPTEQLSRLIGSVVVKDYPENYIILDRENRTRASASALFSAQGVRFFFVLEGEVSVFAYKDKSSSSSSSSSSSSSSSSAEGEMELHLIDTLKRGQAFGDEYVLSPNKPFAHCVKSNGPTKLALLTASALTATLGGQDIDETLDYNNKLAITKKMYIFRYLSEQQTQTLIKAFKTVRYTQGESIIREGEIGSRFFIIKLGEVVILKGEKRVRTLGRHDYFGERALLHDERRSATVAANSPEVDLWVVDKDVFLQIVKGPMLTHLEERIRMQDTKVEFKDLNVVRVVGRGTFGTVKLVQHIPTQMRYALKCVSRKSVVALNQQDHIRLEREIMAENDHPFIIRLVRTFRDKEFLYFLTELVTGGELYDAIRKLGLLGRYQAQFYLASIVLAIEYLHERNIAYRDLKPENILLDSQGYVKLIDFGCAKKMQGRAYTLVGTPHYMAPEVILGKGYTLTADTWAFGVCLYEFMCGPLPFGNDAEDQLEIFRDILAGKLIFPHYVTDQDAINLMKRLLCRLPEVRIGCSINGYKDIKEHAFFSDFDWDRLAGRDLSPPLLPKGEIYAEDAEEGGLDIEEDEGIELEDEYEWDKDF

Structure (SMILES)	IC50 [2]	Activity (Eimeria tenella [1])	Activity (Eimeria acervulina [3])	Activity (Eimeria mitis [4])	Activity (Eimeria maxima [5])	Activity (Eimeria tenella [6])	Activity (Eimeria acervulina [7])	Activity (Eimeria maxima [8])	Activity (Eimeria mitis [9])	Activity (Eimeria tenella [10])	Activity (Eimeria acervulina [11])	Activity (Eimeria mitis [12])
CN(C)Cc1ccn2c(-c3ccnc(NCc4ccc(F)c(F)c4)n3)c(-c3ccc(F)cc3)nc2c1	60 pM	<50%	<50%	<50%	<50%	–	–	–	–	–	–	–
CN(C)Cc1ccn2c(-c3ccnc(NCc4ccc(Cl)cc4)n3)c(-c3ccc(F)cc3)nc2c1	240 pM	<50%	<50%	<50%	<50%	–	–	–	–	–	–	–
CN(C)Cc1ccn2c(-c3ccnc(NCc4cc(F)cc(F)c4)n3)c(-c3ccc(F)cc3)nc2c1	110 pM	80%	80%	<50%	80%	<50%	<50%	<50%	<50%	–	–	–
CN(C)Cc1ccn2c(-c3ccnc(NS(=O)(=O)c4ccccc4)n3)c(-c3ccc(F)cc3)nc2c1	250 pM	<50%	<50%	<50%	<50%	–	–	–	–	–	–	–
CN(C)Cc1ccn2c(-c3ccnc(NCc4ccc(F)cc4)n3)c(-c3ccc(F)cc3)nc2c1	66 pM	80%	80%	80%	80%	<50%	<50%	<50%	<50%	–	–	–
CN(C)Cc1ccn2c(-c3nc(N)ncc3C#N)c(-c3ccc(F)cc3)nc2c1	1600 pM	<50%	<50%	<50%	<50%	–	–	–	–	–	–	–
CN(C)Cc1ccn2c(-c3ccnc(NCc4ccccc4F)n3)c(-c3ccc(F)cc3)nc2c1	87 pM	80%	<50%	80%	80%	–	–	–	–	–	–	–
CN(C)Cc1ccn2c(-c3nc(N)ncc3Br)c(-c3ccc(F)cc3)nc2c1	5800 pM	50%	<50%	<50%	50%	–	–	–	–	–	–	–
CN(C)Cc1ccn2c(-c3ccnc(NC(=O)C4CCCC4)n3)c(-c3ccc(F)cc3)nc2c1	210 pM	80%	80%	80%	–	80%	<50%	–	80%	< 50%	<50%	<50%
Cc1cc(-c2nc3cc(CN(C)C)ccn3c2-c2ccnc(N)n2)ccc1F	230 pM	80%	80%	80%	–	80%	80%	–	80%	80%	80%	80%
CN(C)Cc1ccn2c(-c3ccnc(Nc4ccccn4)n3)c(-c3ccc(F)cc3)nc2c1	400 pM	80%	<50%	80%	80%	80%	<50%	50%	80%	–	–	–
CN(C)Cc1ccn2c(-c3ccnc(NCc4cc(F)ccc4F)n3)c(-c3ccc(F)cc3)nc2c1	26 pM	<50%	<50%	<50%	80%	–	–	–	–	–	–	–
CN(C)Cc1ccn2c(-c3ccnc(N)n3)c(-c3ccc(F)c(Br)c3)nc2c1	160 pM	80%	80%	<50%	80%	–	–	–	–	–	–	–
CN(C)Cc1ccn2c(-c3ccnc(NCc4cccc(F)c4F)n3)c(-c3ccc(F)cc3)nc2c1	120 pM	<50%	<50%	<50%	<50%	–	–	–	–	–	–	–
CN(C)Cc1ccn2c(-c3ccnc(NCc4ccc(F)cc4F)n3)c(-c3ccc(F)cc3)nc2c1	150 pM	<50%	<50%	<50%	80%	–	–	–	–	–	–	–
CN(C)Cc1ccn2c(-c3ccnc(N)n3)c(-c3ccc(F)cc3F)nc2c1	100 pM	80%	100%	80%	–	100%	100%	–	80%	80%	100%	50%
CN(C)Cc1ccn2c(-c3ccnc(N)n3)c(-c3ccc(Cl)cc3)nc2c1	410 pM	80%	50%	50%	–	<50%	<50%	–	<50%	–	–	–
CCCNc1nccc(-c2c(-c3ccc(F)cc3)nc3cc(CN(C)C)ccn23)n1	–	–	–	–	–	80%	80%	80%	80%	–	–	–

More lines, main results first:

IC50 [2]	Structure (SMILES)	Activity (Eimeria tenella [1])	Activity (Eimeria acervulina [3])	Activity (Eimeria mitis [4])	Activity (Eimeria maxima [5])	Activity (Eimeria tenella [6])	Activity (Eimeria acervulina [7])	Activity (Eimeria maxima [8])	Activity (Eimeria mitis [9])	Activity (Eimeria tenella [10])	Activity (Eimeria acervulina [11])	Activity (Eimeria mitis [12])
121 pM	Cc1ccc(CNc2nccc(-c3c(-c4ccc(F)cc4)nc4cc(CN(C)C)ccn34)n2)cc1	<50%	50%	<50%	80%	–	–	–	–	–	–	–
80 pM	Cc1ccccc1CNc1nccc(-c2c(-c3ccc(F)cc3)nc3cc(CN(C)C)ccn23)n1	<50%	<50%	<50%	50%	–	–	–	–	–	–	–
250 pM	COCCCNc1nccc(-c2c(-c3ccc(F)cc3)nc3cc(CN(C)C)ccn23)n1	80%	80%	<50%	50%	–	–	–	–	–	–	–
100 pM	CCCCCNc1nccc(-c2c(-c3ccc(F)cc3)nc3cc(CN(C)C)ccn23)n1	<50%	80%	50%	80%	–	–	–	–	–	–	–
130 pM	CCCCCCNc1nccc(-c2c(-c3ccc(F)cc3)nc3cc(CN(C)C)ccn23)n1	80%	<50%	<50%	<50%	–	–	–	–	–	–	–
180 pM	CN(C)Cc1ccn2c(-c3ccnc(NCc4cccc(Cl)c4)n3)c(-c3ccc(F)cc3)nc2c1	<50%	<50%	<50%	80%	–	–	–	–	–	–	–
4390 pM	CN(C)Cc1ccn2c(-c3ccnc(NC(=O)NC(C)(C)C)n3)c(-c3ccc(F)cc3)nc2c1	–	–	–	–	80%	80%	80%	80%	–	–	–
450 pM	COC(=O)Nc1nccc(-c2c(-c3ccc(F)cc3)nc3cc(CN(C)C)ccn23)n1	80%	80%	<50%	80%	80%	80%	80%	<50%	–	–	–
83 pM	Cc1cccc(CNc2nccc(-c3c(-c4ccc(F)cc4)nc4cc(CN(C)C)ccn34)n2)c1	80%	<50%	<50%	<50%	–	–	–	–	–	–	–
56 pM	CN(C)Cc1ccn2c(-c3ccnc(NCc4ccccc4Cl)n3)c(-c3ccc(F)cc3)nc2c1	50%	<50%	<50%	80%	–	–	–	–	–	–	–
